Experimental data from ChEMBL document CHEMBL1255516, “Identification of a new biaryl scaffold generating potent renin inhibitors” (Bioorg Med Chem Lett, 2010).

Tests used:
Renin [1] = target: T1, Renin (Homo sapiens, UniProt P00797); experiment: Inhibition of human recombinant renin in phosphate buffer
T1 sequence (P00797 whole entry): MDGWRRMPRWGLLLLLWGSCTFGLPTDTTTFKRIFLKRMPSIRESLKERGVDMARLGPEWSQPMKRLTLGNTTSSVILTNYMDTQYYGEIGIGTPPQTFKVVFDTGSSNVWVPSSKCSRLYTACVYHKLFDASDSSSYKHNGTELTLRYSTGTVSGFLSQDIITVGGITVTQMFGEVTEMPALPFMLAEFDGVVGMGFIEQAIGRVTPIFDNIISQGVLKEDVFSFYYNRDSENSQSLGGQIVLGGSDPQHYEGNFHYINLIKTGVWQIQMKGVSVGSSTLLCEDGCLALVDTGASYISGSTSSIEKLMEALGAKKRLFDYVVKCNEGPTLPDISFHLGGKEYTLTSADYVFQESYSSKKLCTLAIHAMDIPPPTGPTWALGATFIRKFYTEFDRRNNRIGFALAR
Outline: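 Recombinant human renin in PBS with 1 mM EDTA, 0.1% BSA, pH 7.4, premixed at 4 °C with human tetradecapeptide(1–14) substrate (stock 5 μM in 10 mM HCl) and hydroxyquinoline sulfate (stock 30 mM). Compounds diluted in DMSO were added, then incubated 3 h at 37 °C. Angiotensin I accumulation was measured; IC50 from % inhibition curve fit, mean of at least two experiments.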

[2] = Half life in Sprague-Dawley rat at 4 mg/kg, iv; assay type: ADME, organism-based; set-up: dose 4 mg/kg, route intravenous; conditions: in vivo
Outline: (§1)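 Sprague–Dawley rats dosed iv at 4 mpk as the HCl salt in 60% PEG 200/water, 1 ml/kg.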

Rattus norvegicus = experiment: AUC in Sprague-Dawley rat at 30 mg/kg, po; conditions: in vivo
[3] = Volume of distribution at steady state in Sprague-Dawley rat at 4 mg/kg, iv; assay type: ADME, organism-based; set-up: dose 4 mg/kg, route intravenous; conditions: in vivo, read-out: Vdss; outline: as §1
Renin [4] = target: T1, Renin; experiment: Inhibition of human recombinant renin in plasma
Outline: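 Pooled frozen human citrate plasma supplemented with recombinant human renin (150 pg/ml final). Inhibitor in DMSO at various concentrations added to a 7:1 mix of plasma and trapping anti-angiotensin I antibody (final antiserum 1:50,000) in Tris/EDTA, pH 7.2.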

[5] = AUC in Sprague-Dawley rat at 30 mg/kg, po; conditions: Sprague-Dawley, plasma
[6] = Clearance in Sprague-Dawley rat at 4 mg/kg, iv; assay type: ADME, organism-based; set-up: dose 4 mg/kg, route intravenous; conditions: in vivo; outline: as §1
[7] = Oral bioavailability in Sprague-Dawley rat at 30 mg/kg; assay type: ADME, organism-based; conditions: in vivo
Outline: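 Sprague–Dawley rats dosed orally at 30 mpk as the HCl salt in 0.5% methocel, 5 ml/kg; iv reference dose 4 mpk in 60% PEG 200/water, 1 ml/kg.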

| IC50 (Renin [1]) [nM] | IC50 (Renin [4]) [nM] | Compound | other results |
| --- | --- | --- | --- |
| 0.44 | – | COCCCc1ccccc1-c1ccc(C(CN)Cc2ccc(OCCOc3c(Cl)cc(C)cc3Cl)cc2)c(C)c1 (stereo not drawn) | – |
| 0.04 | – | CC(=O)NCCc1ccccc1-c1ccc(C(CN)Cc2ccc(OCCOc3c(Cl)cc(C)cc3Cl)cc2)c(C)c1 (stereo not drawn) | half-life [2]: 7 h; AUC [5]: 5.5 µM·h; Vd [3]: 9 L/kg; clearance [6]: 34 mL/min/kg; bioavailability [7]: 23% |
| 0.09 | 141 | COC(=O)CCc1ccccc1-c1ccc(C(CN)Cc2ccc(OCCOc3c(Cl)cc(C)cc3Cl)cc2)c(C)c1 (stereo not drawn) | – |
| 0.97 | 131 | CC(=O)NCCCc1ccccc1-c1ccc(C(CN)Cc2ccc(OCCOc3c(Cl)cc(C)cc3Cl)cc2)c(C)c1 (stereo not drawn) | – |
| 12.9 | 534 | COC(=O)Cc1ccccc1-c1ccc(C(CN)Cc2ccc(OCCOc3c(Cl)cc(C)cc3Cl)cc2)c(C)c1 (stereo not drawn) | – |
| 1.02 | 103 | Cc1cc(Cl)c(OCCOc2ccc(CC(CN)c3ccc(-c4ccccc4CCOC(N)=O)cc3C)cc2)c(Cl)c1 (stereo not drawn) | – |
| 2.1 | 138 | CC(=O)NCc1ccccc1-c1ccc(C(CN)Cc2ccc(OCCOc3c(Cl)cc(C)cc3Cl)cc2)c(C)c1 (stereo not drawn) | – |

The remaining lines, values behind:

| Compound | IC50 (Renin [1]) [nM] | IC50 (Renin [4]) [nM] | other results |
| --- | --- | --- | --- |
| COCCCc1ccc(Cl)c(CN(C(=O)[C@@H](CN)Cc2ccc(OCCOc3c(Cl)cc(C)cc3Cl)cc2)C2CC2)c1 | – | – | half-life [2]: 6 h; AUC (Rattus norvegicus): 8.3 µM·h; Vd [3]: 12 L/kg |
| Cc1cc(Cl)c(OCCOc2ccc(CC(CN)c3ccc(-c4ccnc(N)c4)cc3C)cc2)c(Cl)c1 (stereo not drawn) | 1.7 | 228 | – |
| Cc1cc(Cl)c(OCCOc2ccc(CC(CN)c3ccc(-c4ccccc4Cl)cc3Cl)cc2)c(Cl)c1 (stereo not drawn) | 0.52 | – | – |
| Cc1cc(Cl)c(OCCOc2ccc(CC(CN)c3ccc(-c4ccccc4CCC(=O)N(C)C)cc3C)cc2)c(Cl)c1 (stereo not drawn) | – | 1110 | – |
| Cc1cc(Cl)c(OCCOc2ccc(CC(CN)c3ccc(-c4cncnc4)cc3C)cc2)c(Cl)c1 (stereo not drawn) | 4.9 | 614 | – |
| Cc1cc(Cl)c(OCCOc2ccc(CC(CN)c3ccc(-c4cnc5cnccn45)cc3C)cc2)c(Cl)c1 (stereo not drawn) | 3.9 | 416 | – |
